Measured values published in ChEMBL document CHEMBL1140585, “Synthesis and antioxidant properties of substituted 3-benzylidene-7-alkoxychroman-4-ones” (Bioorg Med Chem Lett, 2007).
The source made the active and inactive calls. The calls are words filed in the database; no cut-off is given here.

What was measured:
[1] = system: Radical scavenging activity; assay: Antioxidant activity assessed as DPPH free radical scavenging activity; assay type: functional
In short: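 DPPH in methanol (150 µM) incubated with various compound concentrations at 37 C for 30 min; absorbance read at 517 nm. Percent scavenging = 100 × (Abs control − Abs compound)/Abs control; IC50 obtained by linear regression of percent inhibition against concentration.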

Brain = assay: Antioxidant activity in Wistar rat brain assessed as inhibition of lipid peroxidation; assay type: functional, tissue-based
In short: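 Brain homogenate (10% w/v) of young adult male Wistar rats in 0.15 M KCl, 800g 10 min supernatant. Compounds in DMSO at varying amounts; peroxidation started with FeCl3 plus ascorbic acid, 20 min at 37 C. Stopped with phosphotungstic acid and thiobarbituric acid, heated 100 C 10 min, n-butanol extract read by fluorescence (ex 515/em 555 nm); IC50 from log dose–inhibition curve.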

[2] = Antioxidant activity at 100 ug by ferric reducing antioxidant power assay; assay type: functional
In short: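 FRAP reagent: 10 vol 300 mM acetate buffer pH 3.6, 1 vol 10 mM TPTZ in 40 mM HCl, 1 vol 20 mM FeCl3, diluted to 1/3 with methanol, pre-warmed to 37 C. Diluted compound mixed with reagent, 8 min at 37 C, absorbance at 593 nm against methanol blank; expressed as lM ferric reduced to ferrous, calibrated with known ferrous ion.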

Row | SMILES | IC50 [1] [µM] | IC50 (Brain) [µM] | Activity [2]
1 | O=C1/C(=C/c2ccc(O)c(O)c2)COc2cc(O)ccc21 [SAPPANONE A] | 35 | 14.3 | 49.3
2 | CCCOc1ccc2c(c1)OC/C(=C\c1ccc(O)c(O)c1)C2=O | 25.4 | 11.4 | 53.8
3 | COc1ccc2c(c1)OC/C(=C\c1ccc(O)c(O)c1)C2=O | 27.2 | 12.1 | 71.6
4 | COc1ccc(/C=C2\COc3cc(OC)ccc3C2=O)cc1 | > 100 | > 100 | inactive
5 | COc1ccc2c(c1)OC/C(=C\c1cc(OC)c(O)c(OC)c1)C2=O | 30.8 | 11 | 61.6
6 | COc1ccc2c(c1)OC/C(=C\c1ccc(O)cc1)C2=O | > 100 | > 100 | inactive
7 | Cc1c(C)c2c(c(C)c1O)CCC(C)(C(=O)O)O2 (stereo unspecified) [TROLOX] | 36.3 | 41.6 | 41.9

More lines, main results first:

Row | IC50 [1] [µM] | IC50 (Brain) [µM] | SMILES | Activity [2]
8 | 24.5 | 11 | CCCCOc1ccc2c(c1)OC/C(=C\c1ccc(O)c(O)c1)C2=O | 44.6
9 | > 100 | > 100 | COc1ccc2c(c1)OC/C(=C\c1ccccc1OC)C2=O | inactive
10 | 24.3 | 11.9 | CCOc1ccc2c(c1)OC/C(=C\c1ccc(O)c(O)c1)C2=O | 62.7
11 | > 100 | > 100 | COc1cccc(/C=C2\COc3cc(OC)ccc3C2=O)c1 | inactive
12 | > 100 | > 100 | O=C1/C(=C/c2ccc(O)cc2)COc2cc(O)ccc21 | inactive
